Source: ChEMBL document CHEMBL1833819, “Dihydroquinazolines as a novel class of Trypanosoma brucei trypanothione reductase inhibitors: discovery, synthesis, and characterization of their binding mode by protein crystallography” (J Med Chem, 2011)

Tests used:
Trypanothione reductase = Trypanothione reductase (Trypanosoma brucei brucei, UniProt P39051); test: Inhibition of recombinant trypanothione reductase from Trypanosoma brucei brucei S427 by DTNB-coupled spectrophotometric assay
Outline: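 Recombinant T. brucei brucei S427 TryR tested in a nonenzymatically coupled spectrophotometric assay, where DTNB reduction to TNB is followed as A412 increase. IC50 is the mean of independent duplicates (at least two replicates).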

[1] = tested on: Trypanosoma brucei brucei; test: Antitrypanosomal activity against blood stream form Trypanosoma brucei brucei by resazurin fluorescence-based viability assay; type: functional, organism-based
Outline: (§1)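 Bloodstream-form T. b. brucei parasites and MRC5 cells were assayed in resazurin fluorescence-based viability tests. […] Pentamidine served as the positive control in all T. brucei plates.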

MRC5 = test: Cytotoxicity against human MRC5 cells by resazurin fluorescence-based viability assay; type: cell-based; outline: as §1

Trypanothione reductase, sequence (P39051 whole entry): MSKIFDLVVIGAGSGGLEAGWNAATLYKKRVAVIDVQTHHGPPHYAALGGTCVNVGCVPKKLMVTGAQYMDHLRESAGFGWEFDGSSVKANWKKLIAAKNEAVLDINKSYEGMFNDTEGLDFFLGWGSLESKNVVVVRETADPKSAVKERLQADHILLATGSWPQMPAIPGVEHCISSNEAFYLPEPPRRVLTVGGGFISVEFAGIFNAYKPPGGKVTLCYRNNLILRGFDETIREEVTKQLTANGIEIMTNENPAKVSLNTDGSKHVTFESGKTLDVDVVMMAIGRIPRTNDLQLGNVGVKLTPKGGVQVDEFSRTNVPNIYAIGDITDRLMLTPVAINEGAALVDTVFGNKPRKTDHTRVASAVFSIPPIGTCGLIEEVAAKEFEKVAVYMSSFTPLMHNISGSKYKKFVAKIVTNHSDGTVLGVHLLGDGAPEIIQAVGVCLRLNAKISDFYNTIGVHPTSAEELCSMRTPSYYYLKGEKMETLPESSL

SMILES | IC50 (Trypanothione reductase) [nM] | EC50 [1] [nM] | EC50 (MRC5) [nM]
CC1=Nc2ccc(Cl)cc2C(c2ccccc2)N1CCO (racemic) | 1700 |  | 
CC1=Nc2ccc(Cl)cc2C(c2ccc(O)cc2)N1CCN1CCCCC1 (racemic) | 20000 |  | 
CC1=Nc2ccc(Cl)cc2C(c2ccccc2)N1CCN1CCN(C(=O)Cc2ccccc2)CC1 (racemic) | 2000 |  | 
CC1=Nc2ccc(-c3ccccc3)cc2C(c2ccccc2)N1CCN1CCCCC1 (racemic) | 7300 | 750 | 3400
CC1=Nc2ccc(Cl)cc2C(c2ccccc2)N1CCN1CCN(C(=O)C2CC2)CC1 (racemic) | 1500 |  | 
CC1=Nc2ccc(-c3ccsc3)cc2C(c2ccccc2)N1CCN1CCCCC1 (stereo not drawn) | 790 |  | 
CC1=Nc2ccc(Cl)cc2C(c2ccc(C(C)(C)C)cc2)N1CCN1CCCCC1 (racemic) | 7900 |  | 
COc1cccc(C2c3cc(Cl)ccc3N=C(C)N2CCN2CCCCC2)c1 (stereo not drawn) | 28000 |  | 
CC1=Nc2ccc(Cl)cc2C(c2ccccc2)N1Cc1cccc(C(F)(F)F)c1 (racemic) | 1500 |  | 
COCC(=O)N1CCN(CCN2C(C)=Nc3ccc(Cl)cc3C2c2ccccc2)CC1 (racemic) | 1600 |  | 
CC1=Nc2ccc(Br)cc2C(c2ccccc2)N1CC(=O)NN (racemic) | 15000 |  | 
COC(=O)CN1C(CCN2CCOCC2)=Nc2ccc(Br)cc2C1c1ccccc1 (racemic) | 93000 |  | 
O=C1CN2C(=Nc3ccc(Br)cc3C2c2ccccc2)CN1 (racemic) | 37000 |  | 
CCOC(=O)CN1C(C)=Nc2ccc(Br)cc2C1c1ccccc1 (racemic) | 12000 |  | 
CC1=Nc2ccc(Cl)cc2C(c2ccccc2)N1CCNC(=O)CN(C)C (racemic) | 810 | 13000 | 12000
CC1=Nc2ccc(Cl)cc2C(c2ccc(Cl)cc2)N1CCN1CCCCC1 (racemic) | 730 |  | 
CC1=Nc2ccc(Cl)cc2C(c2ccccc2)N1Cc1cccc(N(C)C)c1 (racemic) | 810 | 6400 | 27000
CC1=Nc2ccc(Cl)cc2C(c2ccccc2)N1CCNC(=O)Cc1ccccc1 (racemic) | 1800 |  | 
CC1=Nc2ccc(Cl)cc2C(c2ccc(C)cc2)N1CCN1CCCCC1 (racemic) | 590 | 1400 | 5000
CC1=Nc2c(-c3ccccc3)cc(Cl)cc2C(c2ccccc2)N1CCCN(C)C (racemic) | 24000 |  | 
CC(=O)NCCN1C(C)=Nc2ccc(Cl)cc2C1c1ccccc1 (racemic) | 2100 |  | 
CC1=Nc2ccc(Cl)cc2C(c2ccccc2)N1CCN1CCN(C(=O)OC(C)(C)C)CC1 (racemic) | 1500 |  | 

SMILES | IC50 (Trypanothione reductase) [nM] | EC50 [1] [nM] | EC50 (MRC5) [nM]
CC1=Nc2ccc(-c3cc4ccccc4o3)cc2C(c2ccccc2)N1CCN1CCCCC1 (racemic) | 8500 |  | 
CC1=Nc2ccc(Cl)cc2C(c2ccccc2)N1Cc1ccccc1F (racemic) | 940 | 14000 | 36000
CCC1=Nc2ccc(Br)cc2C(c2ccccc2)N1CC(=O)OC (racemic) | 23000 |  | 
CC1=Nc2ccc(Cl)cc2C(c2ccccc2)N1CCCN(C)C (racemic) | 1000 |  | 2700
CC1=Nc2ccc(Cl)cc2C(c2ccccc2)N1CCNC(=O)OC(C)(C)C (racemic) | 2600 |  | 
CC1=Nc2ccc(-c3ccco3)cc2C(c2ccccc2)N1CCN1CCCCC1 (racemic) | 1300 |  | 
COC(=O)CN1C(c2cc(OC)c(OC)c(OC)c2)=Nc2ccc(C)cc2C1c1ccccc1 (racemic) | > 100000 |  | 
CC1=Nc2ccc(Cl)cc2C(c2cccc(O)c2)N1CCN1CCCCC1 (racemic) | 1600 |  | 
CC1=Nc2ccc(Cl)cc2C(Cc2ccccc2)N1CCN1CCCCC1 (racemic) | 50000 |  | 
CC1=Nc2ccc(Cl)cc2C(c2ccccc2)N1Cc1ccc(C(F)(F)F)cc1 (racemic) | 2200 |  | 
O=C1CN2C(=Nc3ccc(Br)cc3C2c2ccccc2)CCN1 (racemic) | 39000 |  | 
COCC(=O)NCCN1C(C)=Nc2ccc(Cl)cc2C1c1ccccc1 (racemic) | 1300 |  | 
CC1=Nc2ccc(Cl)cc2C(c2ccc(Cl)c(Cl)c2)N1CCN1CCCCC1 (racemic) | 1300 |  | 
CNCCN1C(C)=Nc2ccc(Cl)cc2C1c1ccccc1 (racemic) | 2000 |  | 
COc1ccc(C2c3cc(Cl)ccc3N=C(C)N2CCN2CCCCC2)cc1 (racemic) | 1500 |  | 
COc1ccc(C2(O)c3cc(Cl)ccc3N=C(C)N2CCN2CCCCC2)cc1 (racemic) | 4900 |  | 
CC1=Nc2ccc(Cl)cc2C(O)(c2ccc(C)cc2)N1CCN1CCCCC1 (racemic) | 710 | 1500 | 5700
COC(=O)CN1C(C)=Nc2ccc(Br)cc2C1c1ccccc1Cl (racemic) | > 100000 |  | 
CC1=Nc2ccc(Cl)cc2C(c2ccc(F)cc2)N1CCN1CCCCC1 (racemic) | 4900 |  | 
COC(=O)CN1C(CN2CCOCC2)=Nc2ccc(Br)cc2C1c1ccccc1 (racemic) | 89000 |  | 
CC1=Nc2ccc(Cl)cc2C(O)(c2ccc(F)cc2)N1CCN1CCCCC1 (racemic) | 8300 |  | 
CC1=Nc2ccc(Cl)cc2C(c2ccccc2)N1CCN1CCN(C(=O)c2ccccc2)CC1 (racemic) | 1600 |  | 

SMILES | IC50 (Trypanothione reductase) [nM] | EC50 [1] [nM] | EC50 (MRC5) [nM]
CC1=Nc2ccc(Cl)cc2C(c2cccc(Cl)c2)N1CCN1CCCCC1 (stereo not drawn) | 1200 |  | 
CC1=Nc2ccc(Cl)cc2C(c2ccccc2)N1CCN1CCCCC1 (racemic) | 1800 | 1300 | 14000
CC1=Nc2ccc(Cl)cc2C(c2ccccc2)N1Cc1ccc(Cl)cc1 (racemic) | 2200 |  | 
CC1=Nc2ccc(Cl)cc2C(c2ccc(C)c(C)c2)N1CCN1CCCCC1 (racemic) | 6800 |  | 
CC1=Nc2ccc(Cl)cc2C(c2cccc(C)c2)N1CCN1CCCCC1 (racemic) | 4600 |  | 
CCN1C(C)=Nc2ccc(Cl)cc2C1c1ccccc1 (racemic) | 1200 |  | 
CC1=Nc2ccc(Cl)cc2C(c2ccccc2)N1CCN1CCN(C(=O)c2ccco2)CC1 (racemic) | 420 | 10000 | 23000
CC1=Nc2ccc(Cl)cc2C(c2ccccc2)N1CCNC(=O)C1CC1 (racemic) | 2300 |  | 
COC(=O)CN1C(C)=Nc2ccc(Cl)cc2C1c1ccccc1 (racemic) | 9400 |  | 
COc1ccccc1CN1C(C)=Nc2ccc(Cl)cc2C1c1ccccc1 (racemic) | 1100 |  | 
COC(=O)CN1C(c2ccccc2)=Nc2ccc(C)cc2C1c1ccccc1 (racemic) | > 100000 |  | 
CC1=Nc2ccc(-c3ccncc3)cc2C(c2ccccc2)N1CCN1CCCCC1 (stereo not drawn) | 4400 |  | 
CC1=Nc2ccc(Cl)cc2C(C2CCCCC2)N1CCN1CCCCC1 (racemic) | 27000 |  | 
CC1=Nc2ccc(Cl)cc2C(c2ccccc2)N1Cc1cccc(Cl)c1 (racemic) | 3500 |  | 
CC(=O)N1CCN(CCN2C(C)=Nc3ccc(Cl)cc3C2c2ccccc2)CC1 (racemic) | 1700 |  | 
CC1=Nc2ccc(Br)cc2C(c2ccccc2)N1CC(=O)O (racemic) | 37000 |  | 
CC1=Nc2ccc(Cl)cc2C(c2ccccc2)N1CCNC(=O)c1ccccc1 (racemic) | 1700 |  | 
CC1=Nc2ccc(-c3cccc4ccccc34)cc2C(c2ccccc2)N1CCN1CCCCC1 (racemic) | 8000 |  | 
CC1=Nc2ccc(Cl)cc2C(c2ccccc2)N1CCN1CCOCC1 (racemic) | 2800 |  | 
CC1=Nc2ccc(Cl)cc2C(c2ccccc2)N1CCc1ccccc1 (racemic) | 2000 |  | 
CC1=Nc2ccc(Cl)cc2C(c2ccccc2)N1CCN(C)C (racemic) | 3500 |  | 
CC1=Nc2ccc(Cl)cc2C(c2ccccc2)N1Cc1ccc(C)cc1 (racemic) | 1300 |  | 
